# eIF4H FP inh – human eIF4H binding inhibitors, primary screen, translation initiation inhibitor project, biochemical, uHTS, fluorescence polarization | Eukaryotic translation initiation factor 4H (Homo sapiens), Q15056 | eIF4H fluorescence polarization binding assay | inhibition, % at 35 µM | hit rate 0.94% among 290,000 | AID 2012, 2009;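 further: calls also rest on retests at 20 µM and on dose response follow-up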
# IMP-1 inh-1 – IMP-1 metallo-beta-lactamase inhibitors, primary screen, biochemical, epi-absorbance readout, Pseudomonas aeruginosa enzyme; inhibition, % at 5.6 µM; metallo-beta-lactamase IMP-1 (Pseudomonas aeruginosa); AID 1556, 2009; purified IMP-1, nitrocefin hydrolysis, epi-absorbance fluorescence; hit rate 0.45% among 290,000;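 active means inhibition above the mean plus 3 SD of all compounds in the same screening run, cut at about 4.5% in these data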;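 further: 0% = IMP-1 with DMSO and 100% = DMSO wells lacking enzyme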
#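 Material – recombinant IMP-1 enzyme, purified · Amount – IMP-1 0.2 nM before substrate addition · Medium – HEPES buffer pH 7.1 with ZnSO4 and Brij 35 · Timing – 25 °C, 15 min preincubation, 25 min reaction · Measured by – plate fluorescence quenching by hydrolysis product, ex 480/em 530 nm · Read-out – percent enzyme inhibition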
# MLLE-PAM2 inh – inhibitors of PABP1 MLLE–PAM2 peptide binding, primary screen, biochemical, fluorescence polarization, FITC-PAM2, GST-MLLE; inhibition, % at 20 µM; AID 588489, 2011; hit rate 0.36% among 360,000; in the data active means inhibition above about 35%, passing the limit was not always enough;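 further: plate controls were DMSO wells with GST-MLLE for no effect and wells lacking GST-MLLE protein for full effect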
# Target sequence (P11940 whole entry, looked up): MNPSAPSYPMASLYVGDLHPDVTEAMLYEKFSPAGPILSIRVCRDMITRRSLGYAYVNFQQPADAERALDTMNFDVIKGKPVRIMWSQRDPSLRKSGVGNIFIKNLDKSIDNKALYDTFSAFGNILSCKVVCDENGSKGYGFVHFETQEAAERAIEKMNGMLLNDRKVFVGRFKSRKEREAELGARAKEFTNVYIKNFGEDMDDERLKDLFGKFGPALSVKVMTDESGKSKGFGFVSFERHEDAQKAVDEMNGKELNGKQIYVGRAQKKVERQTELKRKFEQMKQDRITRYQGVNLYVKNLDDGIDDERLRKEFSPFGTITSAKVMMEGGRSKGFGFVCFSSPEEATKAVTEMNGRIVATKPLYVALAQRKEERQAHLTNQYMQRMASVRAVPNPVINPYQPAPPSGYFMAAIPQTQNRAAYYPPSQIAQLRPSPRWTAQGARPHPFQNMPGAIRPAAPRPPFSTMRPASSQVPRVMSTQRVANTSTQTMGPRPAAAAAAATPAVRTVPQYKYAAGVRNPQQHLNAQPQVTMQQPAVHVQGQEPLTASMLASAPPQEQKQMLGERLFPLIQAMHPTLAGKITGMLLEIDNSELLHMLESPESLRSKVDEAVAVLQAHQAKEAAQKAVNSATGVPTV
# PABP FP inh – PABP poly(A) RNA binding inhibitors, primary screen, biochemical, fluorescence polarization, uHTS; Polyadenylate-binding protein 1 (Homo sapiens), P11940; calls only at 35 µM; hit rate 1% among 290,000;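 further: calls also rest on retests at 20 µM and on dose response follow-up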
# VIM-2 inh – VIM-2 metallo-beta-lactamase inhibitors, primary screen, biochemical, epi-absorbance readout, Pseudomonas aeruginosa enzyme | inhibition, % at 5.6 µM | hit rate 0.89% among 290,000 | AID 1527, 2009 | purified VIM-2, nitrocefin hydrolysis, epi-absorbance fluorescence;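 active means inhibition above the mean of all tested compounds plus 3 SD, cutoff set per screening run, cut at about 7.5% in these data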;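 further: red hydrolysis product quenches plate fluorescence so inhibitors raise well fluorescence; 0% = enzyme with DMSO and 100% = DMSO without enzyme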
# IMP-1 inh-2 – IMP-1 metallo-beta-lactamase inhibitors, confirmation, selectivity assay for selective VIM-2 inhibitor project, biochemical, epi-absorbance readout, triplicate; 1,300 tested, under 10 active; shares compounds with VIM-2 inh; inhibition, % at 5.6 µM; AID 1856, 2009; purified IMP-1, nitrocefin hydrolysis, epi-absorbance fluorescence;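 further: 0% = enzyme with vehicle and 100% = vehicle without enzyme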
# VIM-2 FRET ctr – VIM-2 inhibitors in FRET format, confirmation, artefact control for selective VIM-2 inhibitor project, biochemical, epi-absorbance artifact exclusion; shares compounds with VIM-2 inh; inhibition, % at 5.6 µM; AID 1857, 2009; hit rate 23% among 1,300; purified VIM-2, CCF2 FRET substrate hydrolysis;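 active means inhibition above the mean of all tested compounds plus 3 SD, cut at about 19% in these data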;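 further: 0% = VIM-2 plus DMSO and 100% = no enzyme wells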
# TEM-1 counter – TEM-1 serine beta-lactamase inhibitors, counter-screen for VIM-2 inhibitor project, biochemical, epi-absorbance, HTS | shares compounds with VIM-2 inh | Purified TEM-1, nitrocefin hydrolysis, epi-absorbance fluorescence | inhibition, % at 5.6 µM | hit rate 3% among 1,300;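 active means inhibition above that campaign's mean inhibition plus 3 SD, cut at about 0.46% in these data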;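 further: 0% = TEM-1 with DMSO and 100% = TEM-1 with 100 µM potassium clavulanate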
# VIM-2 inh conf – VIM-2 metallo-beta-lactamase inhibitors, confirmation, biochemical, epi-absorbance, hits shared with IMP-1 screen; shares compounds with VIM-2 inh; purified VIM-2, nitrocefin hydrolysis; inhibition, % at 5.6 µM; hit rate 96% among 1,300; AID 2187, 2009;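 active means inhibition of the VIM-2 beta-lactamase enzyme above about 11% from the earlier first-round screen, limit read from the data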;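 further: 0% = VIM-2 with DMSO and 100% = buffer wells without enzyme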
# * marks the source's active call; other numbers are inactive results; i = inactive; ? = inconclusive; . = no result shown. Sampled rows, rich in hits. Any-hit rate of the full collection: about 2.2%. Unless noted, how the calls were made is not given here.
SMILES,eIF4H FP inh,IMP-1 inh-1,MLLE-PAM2 inh,PABP FP inh,VIM-2 inh,IMP-1 inh-2,VIM-2 FRET ctr,TEM-1 counter,VIM-2 inh conf
CSc1nnc(-c2ccc(C(F)(F)F)nc2C)o1,1,-3,-10,i,-1,.,.,.,.
CSc1nc2sc3c(c2c(=S)[nH]1)CC(C)(C)OC3,8,-2,17,i,15*,-3,21*,-7,19*
CC1=CC(=O)C(C(C)C)=C/C1=C(\c1cc(C(C)C)c(OP(=O)(O)O)cc1C)c1ccccc1C(=O)O,46,-2,6,i,18*,-2,32*,-3,25*
CCCc1cc(=O)oc2c(C)c(OCC(=O)N3CCC[C@@H]3C(=O)O)ccc12,-8,-4,6,i,23*,-2,41*,-5,24*
C=CCn1cccc(C(=O)Nc2ccc(OCC)cc2)c1=O,-7,-1,6,i,3,.,.,.,.
Cc1cc(C)cc(OCC(=O)OC/C(O)=C(\C#N)c2nc3ccccc3[nH]2)c1,-6,1,-33,i,14*,-3,-8,-4,5
CCNC(=O)c1ccc(=O)n(Cc2ccc(Cl)cc2Cl)c1,.,.,2,.,.,.,.,.,.
Cc1cc(C)n(NC(=S)NC2CCCCC2)c(=O)c1C#N,-2,-1,45*,i,2,.,.,.,.
NC(=O)c1cccc2ccccc12,-10,-1,25,i,-3,.,.,.,.
Cc1c(OCC(=O)NCC(O)c2ccccc2)ccc2c(-c3ccccc3)cc(=O)oc12 (stereo not drawn),8,-3,0,i,13*,-2,0,-7,26*
COc1ccc(C2=Nn3c(nnc3-c3ccncc3)SC2)cc1OC,-1,1,11,i,64*,-2,0,-4,75*
O=C(NCCN1C(=O)S/C(=C/c2cccnc2)C1=O)C1CC(=O)N(Cc2ccccc2)C1 (stereo not drawn),-4,-2,17,i,-6,.,.,.,.
C/C(Cl)=C/Cn1c(NCCCn2ccnc2)nc2c1c(=O)[nH]c(=O)n2C,-8,-3,8,i,22*,-4,-6,-4,45*
CC(=O)N1CCN(S(=O)(=O)c2ccc(C)cc2)C1c1ccc(N(C)C)cc1 (stereo not drawn),-1,-3,-1,i,31*,-3,51*,-4,37*
Cc1ccc(N2C(=O)c3cccc4cccc(c34)C2=O)cc1,-3,-1,14,i,-6,.,.,.,.
O=C1c2cccc3cccc(c23)C(=O)N1CC1CCN(CC(O)COCc2ccc3c(c2)OCO3)CC1 (stereo not drawn),-1,-1,-3,i,16*,-3,-5,-6,24*
CC(C)=CCc1c(O)ccc2c1OC(c1ccc(O)c(O)c1)CC2=O (stereo not drawn),9,-1,-19,i,-1,.,.,.,.
CCOC(=O)CN1C(=O)S/C(=C/c2ccco2)C1=O,-3,-3,5,i,-3,.,.,.,.
CC(C)N(C(=O)[C@H]1C[C@H](CC(=O)NCc2ccco2)C(=O)N2CCc3c([nH]c4ccc(Cl)cc34)[C@]12C)C(C)C,.,.,3,.,.,.,.,.,.
CCc1ccc2nc3nc(C)cc(C)c3c(N)c2c1,71,-2,-31,i,23*,-1,-8,-3,41*
Cc1cc(C)c2cccc(N)c2n1,79,-5,-1,i,-4,.,.,.,.
COc1ccc(CCn2c(=N)c(C(=O)NCC3CCCO3)cc3c(=O)n4ccccc4nc32)cc1OC (stereo not drawn),5,-2,-24,i,14*,-2,-1,-5,21*
CCOC(=O)c1cnc2c(Cl)c(Cl)ccc2c1N1CCN(C)CC1,-1,1,-8,i,15*,-3,1,-9,24*
COc1cc(NC(=O)Cn2c(C)cc3ccccc3c2=O)cc(OC)c1OC,-1,1,-3,i,2,.,.,.,.
Cc1cc(C)cc(OCC(=O)OCC(=O)Nc2cc(S(=O)(=O)N3CCOCC3)ccc2Cl)c1,.,.,-2,.,.,.,.,.,.
SMILES,eIF4H FP inh,IMP-1 inh-1,MLLE-PAM2 inh,PABP FP inh,VIM-2 inh,IMP-1 inh-2,VIM-2 FRET ctr,TEM-1 counter,VIM-2 inh conf
O=C(COC(=O)CC1Sc2ccccc2NC1=O)NCc1ccccc1 (stereo not drawn),.,.,-3,.,.,.,.,.,.
NC(N)=NCCCC(NC(=O)c1ccccc1)C(=O)Nc1ccc2ccccc2c1 (stereo not drawn),.,.,1,.,.,.,.,.,.
COc1cc(/C=C(\C#N)C(=O)NCCc2ccccc2)cc(OC)c1O,42,-4,-138,i,-3,.,.,.,.
S=c1[nH]nc(-c2ccco2)n1/N=C/C=C/c1ccccc1,-7,-4,-20,i,5,.,.,.,.
C=CCn1c(C(c2ccccc2)c2ccccc2)n[nH]c1=S,3,-2,-43,i,-6,.,.,.,.
CCOC(=O)CSc1nc(-c2ccccn2)ncc1OC,2,-5,4,i,17*,-4,-25,-4,25*
CC(=C/c1ccccc1)/C=N/n1c(-c2ccco2)n[nH]c1=S,-6,-2,-26,i,17*,-3,38*,-7,23*
COc1ccc(CC(=O)NC(c2ccccc2)c2ccc(C)cc2)c(OC)c1 (stereo not drawn),-1,-2,1,i,-2,.,.,.,.
CCOc1ccc(CCN2C(=S)N([C@@H](CC(C)C)CN3CCCC3CN3C(=S)NC[C@@H]3Cc3ccc(O)cc3)C[C@@H]2CC(C)C)cc1 (stereo partly drawn),.,.,-1,.,.,.,.,.,.
Cc1ccc2nc(Cl)c3cc(C(=O)NCCCN4CCCC4)sc3c2c1,6,-2,-42,i,13*,-2,7,-6,27*
CC(CNC(=S)Nc1cc(F)cc(F)c1)CSc1ccc(Cl)cc1 (stereo not drawn),-8,-3,10,i,-4,.,.,.,.
CCC(OC(=O)c1nsc(Cl)c1Cl)C(=O)NC(C)(C)CC (stereo not drawn),-16,-2,-10,i,-3,.,.,.,.
CN(CCO)c1ccc(-c2n[nH]c(=O)c3ccccc23)cc1[N+](=O)[O-],-6,-4,-6,i,16*,-3,-3,-6,27*
O=C(Cn1cnc(S(=O)(=O)N2CCCCC2)c1)NCc1ccco1,2,0,-1,i,-3,.,.,.,.
